Assay results taken from ChEMBL document CHEMBL3603808, “Discovery and structure of a new inhibitor scaffold of the autophagy initiating kinase ULK1” (Bioorg Med Chem, 2015).
Active and inactive are the calls of the source. The rule behind the calls is not given here.

Assays:
[1] = target: T1, 3-phosphoinositide-dependent protein kinase 1 (Homo sapiens, UniProt O15530); assay: Inhibition of recombinant PDK1 (unknown origin) using PDK1tide substrate incubated for 7 mins
T1 sequence (O15530 whole entry): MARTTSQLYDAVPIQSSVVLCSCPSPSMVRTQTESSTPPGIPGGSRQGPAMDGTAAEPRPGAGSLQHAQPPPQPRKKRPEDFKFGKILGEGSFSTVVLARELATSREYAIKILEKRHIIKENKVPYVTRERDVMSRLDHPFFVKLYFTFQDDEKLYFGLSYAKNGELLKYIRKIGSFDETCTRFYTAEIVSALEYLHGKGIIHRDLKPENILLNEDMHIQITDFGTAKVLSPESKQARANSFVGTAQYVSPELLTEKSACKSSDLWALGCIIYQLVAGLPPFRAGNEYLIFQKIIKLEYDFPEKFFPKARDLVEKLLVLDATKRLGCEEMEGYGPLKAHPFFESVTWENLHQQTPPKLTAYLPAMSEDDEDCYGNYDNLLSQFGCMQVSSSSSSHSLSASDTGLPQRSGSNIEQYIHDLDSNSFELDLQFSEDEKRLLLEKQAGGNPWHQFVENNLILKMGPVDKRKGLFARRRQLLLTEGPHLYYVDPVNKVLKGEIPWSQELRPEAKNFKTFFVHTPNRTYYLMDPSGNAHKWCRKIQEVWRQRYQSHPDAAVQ
Summary of the method: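 Recombinant PDK1 at 5 nM with 50 µM synthetic PDK1tide in 50 mM HEPES pH 7.5, 10 mM MgCl2, 1 mg/ml BSA, 0.02% Triton-X and 50 µM DTT. Stopped after 7 min by spotting onto nitrocellulose, washed three times in 1% phosphoric acid and phosphorimaged. IC50 from curve fitting; duplicate.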

[2] = tested on: HeLa; assay: Inhibition of autophagy in human HeLa cells assessed as induction of LC3-I protein accumulation at 4 uM incubated for 24 hrs by immunoblotting method; type: functional, cell-based
Summary of the method: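 HeLa cells were grown in DMEM with 10% FBS to about 50% confluency, then given 4 µM compound or DMSO for 24 h. Cold-PBS wash, lysis in TBS pH 7.6 with 1% Triton-X, 0.2% SDS and protease/phosphatase inhibitors. Lysates were protein-normalized and immunoblotted for LC3-I/LC3-II, with actin as loading control.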

[3] = target: T2, Serine/threonine-protein kinase ULK1 (Homo sapiens, UniProt O75385); assay: Inhibition of SUMO-tagged ULK1 (unknown origin) kinase domain expressed in KRX cells using [32P]-gamma-ATP and myelin basic protein substrate incubated for 7 mins; type: cell-based
T2 sequence (O75385 whole entry): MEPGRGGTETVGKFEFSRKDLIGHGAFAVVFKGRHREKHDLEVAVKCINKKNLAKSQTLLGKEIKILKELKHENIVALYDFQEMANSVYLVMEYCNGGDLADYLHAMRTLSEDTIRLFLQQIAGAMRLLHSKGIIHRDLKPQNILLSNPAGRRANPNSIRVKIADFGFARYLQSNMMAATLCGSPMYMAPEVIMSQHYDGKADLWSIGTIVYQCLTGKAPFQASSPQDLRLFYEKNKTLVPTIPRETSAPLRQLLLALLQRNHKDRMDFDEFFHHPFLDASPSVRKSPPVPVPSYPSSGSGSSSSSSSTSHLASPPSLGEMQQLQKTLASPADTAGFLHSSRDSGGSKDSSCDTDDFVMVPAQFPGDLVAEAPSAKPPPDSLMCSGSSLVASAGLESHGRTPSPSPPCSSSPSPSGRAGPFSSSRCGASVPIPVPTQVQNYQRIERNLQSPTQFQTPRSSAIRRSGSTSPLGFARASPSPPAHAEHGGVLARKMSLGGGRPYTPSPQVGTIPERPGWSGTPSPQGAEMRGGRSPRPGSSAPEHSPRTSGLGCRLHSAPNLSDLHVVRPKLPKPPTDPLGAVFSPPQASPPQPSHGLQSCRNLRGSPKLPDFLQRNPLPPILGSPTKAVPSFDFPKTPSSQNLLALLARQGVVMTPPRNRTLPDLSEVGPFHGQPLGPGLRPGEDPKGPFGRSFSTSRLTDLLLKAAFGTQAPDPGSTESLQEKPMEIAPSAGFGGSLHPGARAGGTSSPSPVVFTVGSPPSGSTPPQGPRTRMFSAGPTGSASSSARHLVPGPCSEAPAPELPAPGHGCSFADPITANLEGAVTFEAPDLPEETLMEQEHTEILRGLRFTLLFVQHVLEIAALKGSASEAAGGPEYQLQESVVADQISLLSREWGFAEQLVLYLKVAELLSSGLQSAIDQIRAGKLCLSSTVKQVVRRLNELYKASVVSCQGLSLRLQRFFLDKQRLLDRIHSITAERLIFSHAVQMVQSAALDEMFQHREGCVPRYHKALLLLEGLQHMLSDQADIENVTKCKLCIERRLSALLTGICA
Summary of the method: (§1)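 Enzyme at 5 nM with 50 µM cold ATP, 0.05 µCi/µl 32P-γ-ATP and 20 µM myelin basic protein as substrate. Reactions were spotted onto nitrocellulose, washed three times in 1% phosphoric acid, dried and imaged by phosphorimager. IC50 from curve fitting; duplicate.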

[4] = target: T3, Serine/threonine-protein kinase ULK2 (Homo sapiens, UniProt Q8IYT8); assay: Inhibition of SUMO-tagged ULK2 (unknown origin) kinase domain expressed in KRX cells using [32P]-gamma-ATP and myelin basic protein substrate incubated for 7 mins; type: single protein; summary of the method: as §1
T3 sequence (Q8IYT8 whole entry): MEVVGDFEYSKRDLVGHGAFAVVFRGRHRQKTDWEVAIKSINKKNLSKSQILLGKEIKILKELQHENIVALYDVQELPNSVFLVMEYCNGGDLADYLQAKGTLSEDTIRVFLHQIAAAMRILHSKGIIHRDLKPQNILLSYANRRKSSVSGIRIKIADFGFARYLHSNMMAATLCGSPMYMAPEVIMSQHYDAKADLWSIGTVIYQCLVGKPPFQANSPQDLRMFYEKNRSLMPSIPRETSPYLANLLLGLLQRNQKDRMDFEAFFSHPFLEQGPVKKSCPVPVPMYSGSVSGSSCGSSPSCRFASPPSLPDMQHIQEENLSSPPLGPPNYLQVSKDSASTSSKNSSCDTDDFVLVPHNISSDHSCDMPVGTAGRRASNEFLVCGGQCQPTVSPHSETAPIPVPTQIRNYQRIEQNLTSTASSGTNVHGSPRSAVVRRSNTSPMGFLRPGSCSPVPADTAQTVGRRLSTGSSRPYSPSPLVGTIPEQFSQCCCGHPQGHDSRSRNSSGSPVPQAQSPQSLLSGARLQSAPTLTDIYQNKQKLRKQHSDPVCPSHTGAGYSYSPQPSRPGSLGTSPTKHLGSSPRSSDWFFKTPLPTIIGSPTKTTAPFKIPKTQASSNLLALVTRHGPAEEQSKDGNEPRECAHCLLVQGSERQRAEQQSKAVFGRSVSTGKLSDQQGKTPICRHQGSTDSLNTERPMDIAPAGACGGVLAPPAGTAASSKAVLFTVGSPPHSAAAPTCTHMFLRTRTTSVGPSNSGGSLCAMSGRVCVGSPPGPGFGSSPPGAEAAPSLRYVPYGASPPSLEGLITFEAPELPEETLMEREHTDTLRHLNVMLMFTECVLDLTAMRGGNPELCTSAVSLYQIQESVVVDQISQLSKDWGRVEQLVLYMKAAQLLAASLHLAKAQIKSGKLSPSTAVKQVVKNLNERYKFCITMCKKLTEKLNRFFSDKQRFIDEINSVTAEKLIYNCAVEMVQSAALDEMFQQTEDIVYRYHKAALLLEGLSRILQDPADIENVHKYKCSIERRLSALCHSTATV

IC50 [1] | IC50 [3] | IC50 [4] | Structure (SMILES) | Activity [2]
65 nM | 87 nM | 310 nM | O=C(NCCCNc1nc(Nc2cccc(NC(=O)N3CCCC3)c2)ncc1I)c1cccs1 [BX-795] | Active
56 nM | 67 nM | 200 nM | O=C(NCCCNc1nc(Nc2cccc(NC(=O)N3CCCC3)c2)ncc1I)C1CC1 | Active
421 nM | – | – | O=C(NCCCNc1nc(Nc2cccc(CN3CCOCC3)c2)ncc1C1CC1)C1CCC1 | Active
